Measured values as given in the array DNA melting data of Ke et al. (doi:10.1101/2024.01.08.574731).

Assays:
[1] = melting temperature; fluorescence melt of hairpins on a sequencing array, two-state fit, raised by 9.35 °C to match UV melts; conditions: sodium 0.088 M
Method in brief: (§1)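 To match UV melts, fitted temperatures were raised by 9.35 °C. These fits were bootstrapped two-state models that gave melting temperature and folding enthalpy, combined by inverse variance over four replicates. The input was normalised Cy3 fluorescence of library hairpins with annealed Cy3 and quencher oligos on a sequenced MiSeq flow cell, imaged in 50 mM Na-HEPES pH 8.0, 25 mM NaCl in 2.5 °C steps up to 60 °C.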

[2] = folding enthalpy; higher = less favourable; fluorescence melt of hairpins on a sequencing array, two-state fit; conditions: sodium 0.088 M
Method in brief: as §1

Row | Sequence | Tm [1] | folding enthalpy [2]
1 | GAACCCGAAAGGGGATTC ((((((....)))..))) | 42.9 °C | -16.6 kcal/mol
2 | GCGTGGAAACGC ((((....)))) | 58.8 °C | -30.1 kcal/mol
3 | GGGTATGGAAACATGCTC (.(.(((....))).).) | 33.4 °C | -23.1 kcal/mol
4 | GATCACCTGGTGATC ((((((...)))))) | 58.1 °C | -33.1 kcal/mol
5 | GCGCCGCGAAAGCGCCGC (((.(((....))).))) | 65.2 °C | -22.4 kcal/mol
6 | GGGAGGGGAAACTCTCCC (((((.(....).))))) | 52 °C | -31.4 kcal/mol
7 | GATCGATTGATCGATC ((((((....)))))) | 54.8 °C | -45.5 kcal/mol
8 | GGCAAGGGAAACCTTGCC (((((((....))))))) | 67.8 °C | -33.1 kcal/mol
9 | GAGAGAGGAAACTCCCTC (((.(((....))).))) | 28.6 °C | -22.1 kcal/mol
10 | GATCGATCTTCGATC ((((((...)))))) | 52.5 °C | -33.6 kcal/mol
11 | GTAACACGAAAGTGTAC (((.(((....)))))) | 42.8 °C | -14 kcal/mol
12 | GATCCCGGGTGGGATC ((((((....)))))) | 60.3 °C | -36 kcal/mol
13 | GATACCGAAAGGTGATC ((((((....))).))) | 38.1 °C | -15.7 kcal/mol
14 | GACCTGCGAAAGCACGTC (((.(((....))).))) | 42.8 °C | -25.4 kcal/mol
15 | GATCCATAGGTGGATC ((((((....)))))) | 52 °C | -36 kcal/mol
16 | GATCCGAATCGGATC ((((((...)))))) | 55 °C | -36 kcal/mol
17 | GATCGATGGTTCGATC ((((((....)))))) | 51.2 °C | -43 kcal/mol
18 | GATCAAAACTTTGATC ((((((....)))))) | 46.6 °C | -35.9 kcal/mol
19 | GCAGCGCGAAAGCGGCGC ((..(((....)))..)) | 67.5 °C | -21.6 kcal/mol
20 | GCGTAGCGAAAGCTTCGC (((.(((....))).))) | 55 °C | -36.2 kcal/mol
21 | GTATAACGAAAGTTGTAC (((.(((....))).))) | 45.5 °C | -28.4 kcal/mol
22 | GACGTGGGAAACCACGCC (.(((((....))))).) | 48.6 °C | -14 kcal/mol
23 | GATCATGCTTATGATC ((((((....)))))) | 48 °C | -35.9 kcal/mol
24 | CGTCTGAAAAGACG (((((....))))) | 55.2 °C | -29.4 kcal/mol

Row | Sequence | Tm [1] | folding enthalpy [2]
25 | GGGCGCGAAAGCGGTCCC ((((((....)))..))) | 63.8 °C | -11.7 kcal/mol
26 | GGTGGCGCGAAAGCGACC (((..(((....)))))) | 52.8 °C | -9.77 kcal/mol
27 | GCCAGAGGAAACTCTGAC (.(((((....))))).) | 38.6 °C | -18.3 kcal/mol
28 | GGCCGCGGAAACACGGCC (((((.(....).))))) | 66.1 °C | -45.4 kcal/mol
29 | GGTAGTCGAAAGACGACC (((.(((....))).))) | 54.2 °C | -44.9 kcal/mol
30 | GATCGAGGAAACTTGGTC ((.(.((....)).).)) | 22.6 °C | -8.03 kcal/mol
31 | GCTAGCGAAAGCTTAGC ((((((....))).))) | 52.5 °C | -22.1 kcal/mol
32 | GCGCTGCGAAAGCGGTGC ((.(.((....)).).)) | 66.7 °C | -31.8 kcal/mol
33 | GCGTGAAAACGC ((((....)))) | 58.5 °C | -32.6 kcal/mol
34 | TCCATGAAAATGGA (((((....))))) | 42.2 °C | -17.1 kcal/mol
35 | TTTGCGAAAGCAAA (((((....))))) | 54.3 °C | -17.4 kcal/mol
36 | GGGTGGACGAAAGTCCCC (((..(((....)))))) | 49.7 °C | -12.4 kcal/mol
37 | GATCCCATTAGGGATC ((((((....)))))) | 63 °C | -36.5 kcal/mol
38 | GGATTGGGAAACCAATTC (.(((((....))))).) | 44.2 °C | -28 kcal/mol
39 | GTTCCCGAAAGGGGTAAC ((((((....)))..))) | 29.8 °C | -12.2 kcal/mol
40 | GGAGAGACGAAAGTCTCC (((..(((....)))))) | 44 °C | -9.49 kcal/mol
41 | GATCCATGTATGGATC ((((((....)))))) | 58 °C | -42.6 kcal/mol
42 | GTAACAGGAAACTGTTGC (.(((((....))))).) | 45.3 °C | -24.4 kcal/mol
43 | GTGAAAGGAAACTTTTAC ((.((((....)))).)) | 31.3 °C | -22.9 kcal/mol
44 | GGAGCCGAAAGGCGCTCC ((((((....)))..))) | 47.9 °C | -9.71 kcal/mol
45 | TAGGTGAAAACCTA (((((....))))) | 41.1 °C | -15.4 kcal/mol
46 | GTGCTTCGAAAGAACCAC (((.(((....))).))) | 34.8 °C | -27.8 kcal/mol
47 | GCGGTTCCCGC ((((...)))) | 67.5 °C | -22.1 kcal/mol
48 | GTCAACGAAAGTTTGGAC ((((((....)))..))) | 27.8 °C | -13.8 kcal/mol

Row | Sequence | Tm [1] | folding enthalpy [2]
49 | GGCTTCGGAAACGGAGTC (.((.((....)).)).) | 39.9 °C | -24.1 kcal/mol
50 | GCTTGTGGAAACGTAAGC ((((..(....)..)))) | 36.6 °C | -17.7 kcal/mol
51 | GGAAAAGCGAAAGCTTCC (((..(((....)))))) | 40.5 °C | -15.1 kcal/mol
52 | GTGAACGAAAGTTACAC ((((((....))).))) | 38.8 °C | -17.7 kcal/mol
53 | GTCTCACGAAAGTGTGAC (((.(((....))).))) | 53.8 °C | -43.4 kcal/mol
54 | GCAATTGGAAACAACTGC (((.(((....))).))) | 34.8 °C | -26.6 kcal/mol
55 | GATCTCGCGCGAGATC ((((((....)))))) | 62.5 °C | -48.4 kcal/mol
56 | GCGACAGGAAACTGTCAC (.(((((....))))).) | 43.8 °C | -16.6 kcal/mol
57 | GCTACCTCGAAAGAGAGC (((..(((....)))))) | 30.1 °C | -16.3 kcal/mol
58 | GCAAACGAAAGTTATTGC ((((((....)))..))) | 31.7 °C | -18.5 kcal/mol
59 | GCACCAGGAAACTAGTGC ((((.((....)).)))) | 40.2 °C | -29.2 kcal/mol
60 | GTCGTAGGAAACCACGAC (((((.(....).))))) | 49.1 °C | -31.8 kcal/mol
61 | GGGCTTTCGAAAGAACCC (((..(((....)))))) | 35.7 °C | -40 kcal/mol
62 | CGGGTACGGAAACGTCCG (((..(((....)))))) | 40 °C | -20 kcal/mol
63 | GCTGGACGAAAGTCTAGC (((.(((....))).))) | 62.4 °C | -39.1 kcal/mol
64 | GATCTTCCAAAAGATC ((((((....)))))) | 41.7 °C | -32 kcal/mol
65 | GCATGGCGAAAGCCCAGC ((..(((....)))..)) | 46.3 °C | -12 kcal/mol
66 | GTATGTGGAAACACATGC (.(((((....))))).) | 47.9 °C | -24.3 kcal/mol
67 | GTGCGCGAAAGCGGTCAC ((((((....)))..))) | 43.5 °C | -14.1 kcal/mol
68 | GTGCACGAAAGTGACAC ((((((....))).))) | 52.9 °C | -25.9 kcal/mol
69 | GATCTAGACGTAGATC ((((((....)))))) | 44.8 °C | -38.9 kcal/mol
70 | GATCCATAACTGGATC ((((((....)))))) | 48.1 °C | -33.9 kcal/mol
71 | GACCTCCGAAAGGAAGTC (((.(((....))).))) | 44.7 °C | -26.1 kcal/mol
72 | GCCCGCCGAAAGGCAGGC (((.(((....))).))) | 69 °C | -20.8 kcal/mol

Row | Sequence | Tm [1] | folding enthalpy [2]
73 | GCTATCGGAAACGACAGC (((.(((....))).))) | 43.8 °C | -30.9 kcal/mol
74 | GCTGGGCGAAAGCCTAGC (((.(((....))).))) | 66.2 °C | -31.5 kcal/mol
75 | GGCGTCGAAAGACATGCC ((((((....)))..))) | 53 °C | -23.1 kcal/mol
76 | GTTACGGGAAACCGTAAC (((((((....))))))) | 60.5 °C | -46 kcal/mol
77 | GCTCCGCGAAAGCATAGC (((..((....))..))) | 33.1 °C | -10.1 kcal/mol
78 | CCATAGAAATATGG (((((....))))) | 35.2 °C | -11.6 kcal/mol
79 | GTTCAGCCGAAAGGCAAC (((..(((....)))))) | 31.4 °C | -7.39 kcal/mol
80 | GCTCGAACGAAAGTTAGC (((..(((....)))))) | 31.5 °C | -12.1 kcal/mol
81 | GAGGACGGAAACGCCCTC ((((.((....)).)))) | 51.7 °C | -47.2 kcal/mol
82 | GATCAGATCACTGATC ((((((....)))))) | 49.9 °C | -28.6 kcal/mol
83 | GCCTGTCGAAAGACTGGC (((.(((....))).))) | 61.2 °C | -39.1 kcal/mol
84 | GTACCGGGAAACCGGTGC (.(((((....))))).) | 57.1 °C | -19.1 kcal/mol
85 | GATCGAAGAATCGATC ((((((....)))))) | 47.1 °C | -28.4 kcal/mol
86 | CGTCAGCGGAAACGCACG (((..(((....)))))) | 40.6 °C | -15.4 kcal/mol
87 | GATCATCACCATGATC ((((((....)))))) | 46.8 °C | -36.1 kcal/mol
88 | GGAAATCGAAAGATTCC (((.(((....)))))) | 40.4 °C | -20.9 kcal/mol
89 | GATCGTGTGAACGATC ((((((....)))))) | 62.7 °C | -39.2 kcal/mol
90 | GATCTAGAGTTAGATC ((((((....)))))) | 37.7 °C | -24 kcal/mol
91 | GTTACACCGAAAGGTAAC (((..(((....)))))) | 31.8 °C | -15.8 kcal/mol
92 | GCTGTGCGAAAGCAAAGC (((.(((....))).))) | 55.7 °C | -42.2 kcal/mol
93 | GGACTTGCGAAAGCATCC (((..(((....)))))) | 26.3 °C | -9.43 kcal/mol
